Laboratory results reported in ChEMBL document CHEMBL4368912, “Discovery and Development of N-[4-(1-Cyclobutylpiperidin-4-yloxy)phenyl]-2-(morpholin-4-yl)acetamide Dihydrochloride (SUVN-G3031): A Novel, Potent, Selective, and Orally Active Histamine H3 Receptor Inverse Agonist with Robust Wake-Promoting Activity” (J Med Chem, 2019).
Calls of active or inactive are those of the source. No cut-off for these calls is given here.

What was measured:
Rattus norvegicus [1] = assay: In vivo receptor occupancy at histamine 3 receptor in po dosed Wistar rat frontal cortex after 1 to 24 hrs by LC-MS/MS analysis; assay type: functional
[2] = Apparent permeability across apical to basolateral side in human Caco2 cells at 10 uM; assay type: ADME, cell-based; settings: Caco-2
How it was run: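 Caco-2 monolayers; bidirectional permeability measured at 10 µM, with and without the P-gp inhibitor verapamil.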

[3] = Mutagenicity in Escherichia coli WP2 in absence of metabolic activation by Ames test; assay type: toxicity
How it was run: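 Reverse-mutation test in Salmonella typhimurium TA1537, TA1535, TA98 and TA100 and in E. coli WP2 uvrA, run with and without metabolic activation.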

Cytochrome P450 2D6 = Cytochrome P450 2D6 (Homo sapiens, UniProt P10635); assay: Inhibition of CYP2D6 in human liver microsomes using dextromethorphan as substrate after 12 mins in presence of NADPH by LC-MS/MS analysis; assay type: ADME
Cytochrome P450 2C9 = Cytochrome P450 2C9 (Homo sapiens, UniProt P11712); assay: Inhibition of CYP2C9 (unknown origin); assay type: ADME
[4] = Metabolic stability in rat liver microsomes in presence of NADPH after 30 mins by LC-MS/MS analysis; assay type: ADME, Microsome; settings: read-out: Stability
Cytochrome P450 2C8 = target: T1, Cytochrome P450 2C8 (Homo sapiens, UniProt P10632); assay: Inhibition of CYP2C8 (unknown origin); assay type: ADME
T1 sequence (P10632 whole entry): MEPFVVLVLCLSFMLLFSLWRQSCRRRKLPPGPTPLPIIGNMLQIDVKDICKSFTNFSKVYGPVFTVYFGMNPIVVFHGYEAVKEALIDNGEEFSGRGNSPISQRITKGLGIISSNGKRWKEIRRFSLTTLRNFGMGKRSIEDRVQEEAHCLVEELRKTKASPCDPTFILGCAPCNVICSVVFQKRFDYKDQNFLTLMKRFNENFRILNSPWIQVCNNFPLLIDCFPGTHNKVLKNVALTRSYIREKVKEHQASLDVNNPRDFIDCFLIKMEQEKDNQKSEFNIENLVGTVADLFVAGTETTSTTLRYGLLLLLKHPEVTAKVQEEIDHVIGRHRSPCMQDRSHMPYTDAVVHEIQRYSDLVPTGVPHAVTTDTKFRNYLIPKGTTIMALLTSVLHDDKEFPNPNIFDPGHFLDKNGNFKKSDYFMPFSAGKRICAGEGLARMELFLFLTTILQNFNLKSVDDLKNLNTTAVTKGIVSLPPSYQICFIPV

Rattus norvegicus [5] = assay: In vivo receptor occupancy at histamine 3 receptor in Wistar rat frontal cortex at 1 to 3 mg/kg, po after measured after 4 to 6 hrs by LC-MS/MS analysis relative to control; assay type: functional
[6] = Toxicity in Wistar rat up to 100 mg/kg, po by Irwin's test; assay type: organism-based; settings: in vivo
How it was run: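 CNS safety was screened with a modified Irwin's test at oral doses up to 100 mg/kg.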

Rattus norvegicus [7] = assay: Induction of wake promoting activity in orexin-B-saporin lesioned Wistar rat assessed as decrease in REM sleep time at 10 to 30 mg/kg, po dosed 15 mins before start of dark phase; assay type: functional, organism-based
How it was run: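 Rats carried epidural frontal-cortex EEG screws, nuchal EMG leads, and bilateral lateral hypothalamic orexin-B-saporin (490 ng/0.8 µl). After at least 3 weeks' recovery, they were dosed 15 min before lights-off in a crossover design with a 1-week washout. Wake, NREM and REM time was totalled over 3 h. DREM was scored as REM after ≥60 s wake. Dunnett's test was used.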

[8] = Fraction unbound in rat brain at 1 uM by equilibrium dialysis; assay type: ADME, tissue-based
Cytochrome P450 3A4 = Cytochrome P450 3A4 (Homo sapiens, UniProt P08684); assay: Inhibition of CYP3A4 in human liver microsomes using midazolam as substrate after 2 mins by LC-MS/MS analysis; assay type: ADME
[9] = Solubility in water; assay type: physicochemical
Cytochrome P450 2A6 = target: T2, Cytochrome P450 2A6 (Homo sapiens, UniProt P11509); assay: Inhibition of CYP2A6 (unknown origin); assay type: ADME
T2 sequence (P11509 whole entry): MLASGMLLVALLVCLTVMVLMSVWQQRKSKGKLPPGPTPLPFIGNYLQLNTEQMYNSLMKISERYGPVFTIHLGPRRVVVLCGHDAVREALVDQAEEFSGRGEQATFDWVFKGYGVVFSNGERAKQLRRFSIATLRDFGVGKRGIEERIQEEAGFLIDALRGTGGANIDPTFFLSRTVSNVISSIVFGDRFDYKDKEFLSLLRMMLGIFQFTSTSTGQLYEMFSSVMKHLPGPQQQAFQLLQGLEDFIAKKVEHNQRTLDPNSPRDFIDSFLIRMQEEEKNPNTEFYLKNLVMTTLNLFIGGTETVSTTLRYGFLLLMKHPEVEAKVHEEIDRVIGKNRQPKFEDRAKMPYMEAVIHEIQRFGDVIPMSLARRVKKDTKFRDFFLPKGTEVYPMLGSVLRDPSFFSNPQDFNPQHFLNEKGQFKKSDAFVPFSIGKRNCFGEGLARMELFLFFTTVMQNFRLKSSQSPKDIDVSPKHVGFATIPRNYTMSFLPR

[10] = Toxicity in Wistar rat assessed as effect on latency to fall at 30 to 100 mg/kg, po by rotarod test; assay type: organism-based; settings: in vivo
How it was run: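 Motor coordination was assessed on the rotarod as latency to fall after oral doses of 30 and 100 mg/kg.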

[11] = Metabolic stability in dog hepatocytes after 30 mins by LC-MS/MS analysis; assay type: ADME, cell-based, Canis lupus familiaris, Hepatocyte; settings: read-out: Stability
[12] = Mutagenicity in Salmonella typhimurium TA1535 in absence of metabolic activation by Ames test; assay type: toxicity; settings: salmonella enterica subsp. enterica serovar typhimurium
[13] = Clearance in Wistar rat at 1 mg/kg, iv by LC-MS/MS analysis; assay type: ADME, organism-based; settings: in vivo
How it was run: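 Fasted male Wistar rats dosed i.v. in water for injection at 2 mL/kg. Clearance and half-life derived from the i.v. plasma profile.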

Rattus norvegicus [14] = assay: In vivo inverse agonist activity at histamine 3 receptor in rat assessed as inhibition of RAMH-induced dipsogenia at 0.3 to 10 mg/kg, po measured after 3 days; assay type: functional, organism-based
How it was run: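 Male rats were dosed orally with 0.3, 0.5, 0.7, 1, 3 or 10 mg/kg (vehicle 1 mL/kg), then given (R)-α-methylhistamine 2.5 mg/kg s.c. Read-out was water intake (mL), reported as mean ± SEM.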

[15] = Partition coefficient, log P of the compound; assay type: physicochemical; settings: octanol/water
[16] = Volume of distribution at steady state in Wistar rat at 3 mg/kg, po or 1 mg/kg, iv by LC-MS/MS analysis; assay type: ADME, organism-based; settings: Wistar, in vivo, read-out: Vdss
How it was run: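 Fasted male Wistar rats were dosed orally and intravenously, with water for injection as the vehicle for both routes, at dosing volumes of 10 mL/kg p.o. and 2 mL/kg i.v.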

[17] = Dissociation constant, pKa1 of the compound by potentiometric titration assay; assay type: physicochemical
[18] = Mutagenicity in Salmonella typhimurium TA1537 in absence of metabolic activation by Ames test; assay type: toxicity; settings: salmonella enterica subsp. enterica serovar typhimurium
[19] = Lipophilicity, log D of the compound at pH 7.4; assay type: physicochemical; settings: buffer
[20] = AUC (0 to 24 hrs) in Wistar rat at 3 mg/kg, po by LC-MS/MS analysis; assay type: ADME, organism-based; parameters: dose 3 mg/kg, time < 24 hr, route oral; settings: in vivo
How it was run: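 Fasted male Wistar rats; compound in water for injection, given i.v. (2 mL/kg) or p.o. (10 mL/kg). Plasma exposure measured as AUC0-24hr.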

Cytochrome P450 3A4, sequence (P08684 whole entry): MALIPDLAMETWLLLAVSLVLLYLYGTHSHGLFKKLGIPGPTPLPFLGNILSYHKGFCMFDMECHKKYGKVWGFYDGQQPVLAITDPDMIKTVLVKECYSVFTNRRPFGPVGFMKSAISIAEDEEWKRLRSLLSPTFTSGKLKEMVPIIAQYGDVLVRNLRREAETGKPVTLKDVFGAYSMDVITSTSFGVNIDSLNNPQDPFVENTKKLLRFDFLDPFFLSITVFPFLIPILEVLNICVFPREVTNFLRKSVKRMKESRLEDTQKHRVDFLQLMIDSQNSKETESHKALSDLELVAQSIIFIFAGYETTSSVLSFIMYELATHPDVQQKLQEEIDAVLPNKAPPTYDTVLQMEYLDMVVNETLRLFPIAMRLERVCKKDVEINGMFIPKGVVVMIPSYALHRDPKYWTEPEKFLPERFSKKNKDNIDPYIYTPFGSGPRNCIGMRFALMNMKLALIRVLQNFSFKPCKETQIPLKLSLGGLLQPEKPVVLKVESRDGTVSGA
Cytochrome P450 2D6, sequence (P10635 whole entry): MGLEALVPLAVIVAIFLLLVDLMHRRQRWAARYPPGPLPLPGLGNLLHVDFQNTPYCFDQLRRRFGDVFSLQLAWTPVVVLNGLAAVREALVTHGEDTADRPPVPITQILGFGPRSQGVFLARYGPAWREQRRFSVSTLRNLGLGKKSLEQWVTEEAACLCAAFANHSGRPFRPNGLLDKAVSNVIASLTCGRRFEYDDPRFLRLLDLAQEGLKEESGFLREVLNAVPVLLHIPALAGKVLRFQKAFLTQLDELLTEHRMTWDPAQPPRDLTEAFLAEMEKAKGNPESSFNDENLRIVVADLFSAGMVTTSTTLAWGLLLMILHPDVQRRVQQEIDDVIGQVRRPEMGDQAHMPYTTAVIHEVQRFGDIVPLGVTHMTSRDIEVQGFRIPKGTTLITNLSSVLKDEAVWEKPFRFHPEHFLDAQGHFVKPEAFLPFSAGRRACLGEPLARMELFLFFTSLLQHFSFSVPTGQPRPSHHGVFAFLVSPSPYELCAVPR
Cytochrome P450 2C9, sequence (P11712 whole entry): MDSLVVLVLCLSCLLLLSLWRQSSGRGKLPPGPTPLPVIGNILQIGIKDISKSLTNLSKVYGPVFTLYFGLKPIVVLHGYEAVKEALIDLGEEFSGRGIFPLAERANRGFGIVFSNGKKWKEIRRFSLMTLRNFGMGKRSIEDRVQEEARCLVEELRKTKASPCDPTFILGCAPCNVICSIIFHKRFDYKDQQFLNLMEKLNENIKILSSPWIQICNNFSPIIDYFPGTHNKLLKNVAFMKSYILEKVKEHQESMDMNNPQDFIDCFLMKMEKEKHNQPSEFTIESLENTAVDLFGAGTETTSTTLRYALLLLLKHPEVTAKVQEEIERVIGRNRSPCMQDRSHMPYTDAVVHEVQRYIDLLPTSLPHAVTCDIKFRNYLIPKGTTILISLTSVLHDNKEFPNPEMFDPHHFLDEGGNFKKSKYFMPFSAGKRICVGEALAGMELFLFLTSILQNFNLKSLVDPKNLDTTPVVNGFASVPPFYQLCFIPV

In the case of Cl.Cl.O=C(CN1CCOCC1)Nc1ccc(OC2CCN(C3CCC3)CC2)cc1, the ED50 (Rattus norvegicus [1]) is reported as 0.24 mg/kg, the ED80 (Rattus norvegicus [1]) is reported as 3.05 mg/kg and the Occ (Rattus norvegicus [1]) is reported as “Dose-dependent effect”. The Papp A→B at 10 µM [2] was 30.8 ×10⁻⁶ cm/s, the Activity [3] was “Non-Toxic” and the IC50 (Cytochrome P450 2D6) was greater than 45 µM. For the same molecule, the IC50 (Cytochrome P450 2C9) was greater than 45 µM, the remaining at 0.5 h [4] was 27% and the IC50 (Cytochrome P450 2C8) was greater than 45 µM. The Occ (Rattus norvegicus [5]) was 50%, the Activity [6] was “Non-Toxic” and the Activity (Rattus norvegicus [7]) was “Active”. It also gave a fraction unbound at 1 µM [8] of 0.57, an IC50 (Cytochrome P450 3A4) greater than 45 µM and a solubility [9] of 730 mg/mL. The IC50 (Cytochrome P450 2A6) was greater than 45 µM, the Activity [10] was “Non-Toxic” and the remaining at 0.5 h [11] was 33%. The Activity [12] was “Non-Toxic”, the clearance [13] was 63 mL/min/kg and the inhibition (Rattus norvegicus [14]) was “Active”. The logP [15] was 2.2, the Vd [16] was 5 L/kg and the pKa [17] was 8.5. The Activity [18] was “Non-Toxic”, the logD [19] was 0.4 and the AUC(0-t) at 24 h [20] was 626 ng·h/mL.
